High-throughput results: PubChem, The Scripps Research Institute Molecular Screening Center
PAD4 FP inh = human PAD4 inhibitors, primary screen, biochemical, fluorescence polarization, 1536-well format. Protein-arginine deiminase type-4 (Homo sapiens), Q9UM07. recombinant PAD4, RCA probe fluorescence polarization. inhibition, % at 6.36 µM. actives 0.41% (n = 330,000);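 active means percent inhibition above a cutoff equal to the mean of all tested compounds plus 3 SD, cut at about 15% in these data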
GSTO1 inh = inhibitors of recombinant GSTO1, primary screen, counter-screen for RBBP9 inhibitor project, biochemical, fluorescence polarization | Glutathione S-transferase omega-1 (Homo sapiens), P78417 | activity-based probe fluorescence polarization | inhibition, % at 5.96 µM | actives 1.1% (n = 300,000) | AID 1974, 2009;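 active means inhibition above the campaign mean inhibition plus 3 SD, cut at about 35% in these data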
SIAE inh = human SIAE inhibitors, primary screen, biochemical, fluorescence polarization, FP-Rh probe, 1536-well HTS; SIAE FP-Rh probe binding; inhibition, % at 9.66 µM; actives 0.69% (n = 370,000);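 active means inhibition above a cutoff: mean of compounds within the control limits plus 3 SD of those, cut at about 17% in these data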
PRMT1 FP inh = PRMT1 methyltransferase inhibitors, primary screen, biochemical, fluorescence polarization | recombinant PRMT1, activity-based probe fluorescence polarization | inhibition, % at 2.79 µM | Protein arginine N-methyltransferase 1 (Homo sapiens), Q99873 | AID 652257, 2013 | actives 1.3% (n = 370,000);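 active means inhibition above about 21% made by adding two undisclosed values, limit read from the data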
Target sequence (Q99873 whole entry, looked up): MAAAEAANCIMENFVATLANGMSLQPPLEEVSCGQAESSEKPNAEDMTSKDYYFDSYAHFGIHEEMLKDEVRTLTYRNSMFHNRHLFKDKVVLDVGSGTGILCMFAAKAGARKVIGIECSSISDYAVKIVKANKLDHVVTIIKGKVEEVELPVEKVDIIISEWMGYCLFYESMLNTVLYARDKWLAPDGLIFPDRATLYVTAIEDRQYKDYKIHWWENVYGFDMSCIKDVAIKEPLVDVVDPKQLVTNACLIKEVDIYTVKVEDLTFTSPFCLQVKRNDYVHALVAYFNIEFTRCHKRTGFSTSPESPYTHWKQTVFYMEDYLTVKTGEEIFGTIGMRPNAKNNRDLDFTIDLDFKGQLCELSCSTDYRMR
RBBP9 inh = human RBBP9 inhibitors, primary screen, biochemical, fluorescence polarization, FP-Rh probe, HTS. Serine hydrolase RBBP9 (Homo sapiens), O75884. recombinant RBBP9. inhibition, % at 7.94 µM. actives 0.2% (n = 220,000). AID 1515, 2009;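 active means inhibition above the campaign mean of all tested compounds plus 3 SD, cut at about 14% in these data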
Target sequence (O75884 whole entry, looked up): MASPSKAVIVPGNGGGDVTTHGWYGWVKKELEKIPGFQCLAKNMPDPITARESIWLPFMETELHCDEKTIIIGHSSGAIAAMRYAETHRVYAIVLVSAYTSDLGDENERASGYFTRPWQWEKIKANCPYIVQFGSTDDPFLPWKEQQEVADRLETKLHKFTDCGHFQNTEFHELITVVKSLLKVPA
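Test system – recombinant human RBBP9 · Input – RBBP9 2.5 µM in dispensing solution, pre-mixing · Medium – Tris buffer pH 8.0, NaCl, Pluronic · Schedule – preincubation 30 min plus labeling 45 min at 25 °C · Measured by – fluorescence polarization · Measure – % inhibition · Controls – DMSO and no-protein wells · Replicates – one well per compound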
PRMT1 confirm = PRMT1 methyltransferase inhibitors, confirmation, biochemical, fluorescence polarization, triplicate; shares compounds with PRMT1 FP inh; recombinant His-PRMT1, activity-based probe fluorescence polarization; inhibition, % at 2.79 µM; actives 42% (n = 3,300); AID 687036, 2013;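 active means mean inhibition across replicates above the hit cutoff derived for the earlier primary screen, cut at about 22% in these data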
Hits are given with their value; . = inactive; / = no result shown. Hits are enriched below; roughly 2.7% of the tested compounds scored in any of these assays.

SMILES	PAD4 FP inh	GSTO1 inh	SIAE inh	PRMT1 FP inh	RBBP9 inh	PRMT1 confirm
COC(=O)COc1ccc(C2Nc3c(Cl)ccc(C(=O)O)c3C3C=CCC32)cc1 (stereo not drawn)	.	.	.	69	.	29
Nc1ccc2c3c(cccc13)-c1ccccc1-2	/	/	.	58	/	61
Nc1cccnc1Sc1cc(Cl)cc(Cl)c1	.	.	.	62	.	.
COc1ccc(OC)c(NC(=O)Cn2c(CCC(=O)O)ccc2-c2ccccc2)c1	.	.	.	.	.	/
CC(C)C(=O)N=C1NC(=O)CS1	.	.	.	55	.	35
CCCCN(CCCC)c1cc(C)nc(-c2ccccc2O)n1	.	.	.	.	.	/
O=S1(=O)CC(O)C(O)CS1 (stereo not drawn)	/	/	.	81.4	/	84.9
O=C(NCc1nnc2c(C(F)(F)F)cc(Cl)cn12)c1cccs1	.	.	.	.	/	/
COc1cc2ccccc2cc1C(=O)NNC(=O)c1ccccc1O	.	.	.	39.5	/	.
O=C(CSc1nc2c(sc3ccccc32)c(=O)n1CCCN1CCCC1)NCc1ccco1	.	.	.	27	.	.
Cc1ccc(Sc2ncccc2N)cc1	.	.	.	.	/	/
O=C(O)CCc1ccc(-c2ccccc2)n1Cc1ccco1	.	.	.	33	.	.
CC(=O)Nc1ccc(CN2CCCN(C)CC2)cc1	.	.	.	.	/	/
Cc1cc(C)c(NC(=O)/C=C\C(=O)O)c([N+](=O)[O-])c1	.	.	.	81	.	37
C=CCNC(=O)c1ccsc1N	/	/	.	27	/	.
COC(=O)[C@@]1(Sc2ccc(C)cc2)CC(=O)N(C(=O)c2ccccc2)[C@@H]1c1ccccc1	/	/	.	67.8	/	77.3
CCOC(=O)c1c2c3c(cccc3n(C)c1=O)C(=O)c1ccccc1-2	.	.	.	.	/	/
N#Cc1c(-c2ccncc2)c2c([nH]c1=S)CCCC2	.	.	.	37.1	.	.
O=S(=O)(O)c1cc(Cl)cc(N=Nc2ccc(O)cc2O)c1O	/	/	.	86	/	65
COc1ccc(/C=C2/CCC(CN3CCOCC3)C2=O)cc1 (stereo not drawn)	/	/	.	53	/	61
O=C1C(=Cc2ccccc2O)SC(=S)N1CCCN1CCOCC1	/	/	.	67.9	/	83.0
CCOC(=O)C1=CCN(S(=O)(=O)c2ccc(C)cc2)C1c1cccs1 (stereo not drawn)	/	/	.	.	/	/
Cc1ccc(CNC(=O)COC(=O)c2cccc(S(=O)(=O)N3CCCCC3)c2)cc1	.	/	.	86.4	/	.
COc1ccc(N2CSC3=C(C#N)C(c4cccc(OC)c4OC)CC(=O)N3C2)cc1 (stereo not drawn)	.	.	.	41	.	68
CC(NS(=O)(=O)c1ccc(Cl)c(Cl)c1)C(=O)OCC(=O)N1CCCCCC1 (stereo not drawn)	.	/	.	.	/	/
SMILES	PAD4 FP inh	GSTO1 inh	SIAE inh	PRMT1 FP inh	RBBP9 inh	PRMT1 confirm
CCCCN1C(=O)C2(NNc3ccccc3O2)c2ccccc21 (stereo not drawn)	.	.	.	.	.	/
O=C(COc1ccc(F)cc1)Nc1ccc2c(c1)OCCO2	.	.	.	.	/	/
Cc1cc(C)c(S(=O)(=O)NC2CC(C)(C)NC(C)(C)C2)cc1C	.	.	.	.	/	/
CC(C)C(OC(=O)c1ccc(Cl)nc1)C(=O)NC1CCCCC1 (stereo not drawn)	.	.	.	.	/	/
Cc1ccc(Nc2nc(C3CC3)cs2)cc1	/	/	/	/	.	/
COc1ccc(N2CCN(CCCNC(=O)CN3CCN(Cc4ccccc4C)C3=O)CC2)cc1	.	.	.	.	.	/
CCOC(=O)/C=C1\SCC(=O)N1CC(=O)NCc1ccc(OC)c(OC)c1	.	.	.	.	.	/
CCOC(=O)c1cc(-c2ccc(F)cc2)n(CC(=O)NCc2cccnc2)c1C	.	.	.	28	.	.
Cc1ccc(-c2cccc(NC(=O)C3C4C=CC(C4)C3C(=O)O)c2)o1 (stereo not drawn)	.	.	.	54	.	.
CCC(C)NC(=O)C1CCCN(S(=O)(=O)c2ccc3c(c2)CC(C)N3C(=O)C2CC2)C1 (stereo not drawn)	.	.	.	.	/	/
CCS(=O)(=O)N1CCc2nc(-c3ccccc3)sc2C1	.	.	.	.	/	/
COc1ccc(CNC(=O)CCCN2C(=O)c3ccccc3C2=O)cc1	.	.	.	.	.	/
O=C(/C(=C/O)N=Nc1ccccc1Cl)c1ccccc1	.	.	.	.	.	/
COc1ccccc1NC(=O)/C(C#N)=C/C=C/c1ccco1	.	.	.	28	.	.
COc1ccc(C(=O)C[n+]2ccc3c(c2)nc(Cc2ccccc2)n3C)cc1	/	/	.	29	/	.
O=C(c1ccc(Cl)s1)N1CCN(c2ccccc2)CC1	.	.	.	.	.	/
COc1ccc(C(NCC(=O)NC(C)c2ccc(Cl)cc2)c2ccccc2)cc1 (stereo not drawn)	.	.	.	.	/	/
O=C1OC(c2ccccc2)c2ccccc21 (stereo not drawn)	.	.	.	.	.	/
C#CCNC(=O)c1cc(-c2ccccc2)sc1N	/	/	.	27	/	.
CC(=O)Nc1ccc(NC(=O)C(C)Oc2ccc(Cl)cc2Cl)cc1 (stereo not drawn)	.	.	.	.	.	/
O=C1CSc2ccc(C(=O)O)cc2N1	.	.	.	.	.	/
COc1ccc(C(=O)CSC#N)cc1OC	.	.	.	41	.	23
Cc1cc2c(=O)n(Cc3ccco3)c(SCC(=O)NCc3ccco3)nc2s1	.	.	.	58	.	.
CCCCn1c(N)c(N(CCC(C)C)C(=O)C(C)N2C(=O)c3ccccc3C2=O)c(=O)[nH]c1=O (stereo not drawn)	.	.	.	.	/	/
O=C1/C(=C\c2cccc(O)c2O)SC(=S)N1Cc1ccccc1	.	.	.	94.0	/	.
O=S(=O)(/N=C(/Nc1ccccc1F)c1ccccc1)c1ccccc1	.	.	.	.	.	/
